What was measured:
[1] = target: T1, Inhibitor of nuclear factor kappa-B kinase subunit beta (Homo sapiens, UniProt O14920); experiment: Inhibition of human IKK-beta by substrate phosphorylation assay
T1 sequence (O14920 whole entry): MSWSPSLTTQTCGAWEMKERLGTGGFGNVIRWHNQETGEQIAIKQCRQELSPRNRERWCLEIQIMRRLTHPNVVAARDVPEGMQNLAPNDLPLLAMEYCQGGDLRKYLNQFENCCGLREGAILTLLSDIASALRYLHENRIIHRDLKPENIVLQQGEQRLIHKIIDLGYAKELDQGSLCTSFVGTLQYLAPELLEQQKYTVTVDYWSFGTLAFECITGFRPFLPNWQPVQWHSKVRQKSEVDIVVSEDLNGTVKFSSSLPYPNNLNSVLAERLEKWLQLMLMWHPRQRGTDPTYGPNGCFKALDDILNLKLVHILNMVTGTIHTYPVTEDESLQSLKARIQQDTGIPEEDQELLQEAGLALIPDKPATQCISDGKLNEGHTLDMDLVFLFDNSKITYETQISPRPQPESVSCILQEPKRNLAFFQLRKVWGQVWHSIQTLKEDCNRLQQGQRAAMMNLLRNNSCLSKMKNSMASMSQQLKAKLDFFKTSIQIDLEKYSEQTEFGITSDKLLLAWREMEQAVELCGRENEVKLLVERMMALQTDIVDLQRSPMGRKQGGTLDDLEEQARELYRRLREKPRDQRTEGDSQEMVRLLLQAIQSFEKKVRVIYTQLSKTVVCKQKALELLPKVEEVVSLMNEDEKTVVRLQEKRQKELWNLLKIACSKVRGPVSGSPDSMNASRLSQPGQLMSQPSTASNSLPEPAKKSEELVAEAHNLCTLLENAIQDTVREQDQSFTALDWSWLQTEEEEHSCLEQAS
In short: (§1)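 Human IKK-α or IKK-β was tested on a biotinylated 21-residue IκBα peptide captured on avidin-coated plates and blocked with 3% BSA. Enzyme in 25 mM Tris pH 7.4, 2 mM DTT and 0.01% Tween 20 was preincubated with compound (1% DMSO) for 10 min at 25 °C. An ATP/MgCl₂ solution started the reaction, which ran 60 min at 25 °C. Phospho-IκBα was detected with a mouse monoclonal antibody, then HRP anti-mouse IgG and TMB.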

THP-1 = experiment: Antiinflammatory activity in human THP1 cells assessed as inhibition of LPS-induced TNF-alpha production after 6 hrs by ELISA; settings: THP-1, 6 h
[2] = target: T2, Inhibitor of nuclear factor kappa-B kinase subunit alpha (Homo sapiens, UniProt O15111); experiment: Inhibition of human IKK-alpha by substrate phosphorylation assay; in short: as §1
T2 sequence (O15111 whole entry): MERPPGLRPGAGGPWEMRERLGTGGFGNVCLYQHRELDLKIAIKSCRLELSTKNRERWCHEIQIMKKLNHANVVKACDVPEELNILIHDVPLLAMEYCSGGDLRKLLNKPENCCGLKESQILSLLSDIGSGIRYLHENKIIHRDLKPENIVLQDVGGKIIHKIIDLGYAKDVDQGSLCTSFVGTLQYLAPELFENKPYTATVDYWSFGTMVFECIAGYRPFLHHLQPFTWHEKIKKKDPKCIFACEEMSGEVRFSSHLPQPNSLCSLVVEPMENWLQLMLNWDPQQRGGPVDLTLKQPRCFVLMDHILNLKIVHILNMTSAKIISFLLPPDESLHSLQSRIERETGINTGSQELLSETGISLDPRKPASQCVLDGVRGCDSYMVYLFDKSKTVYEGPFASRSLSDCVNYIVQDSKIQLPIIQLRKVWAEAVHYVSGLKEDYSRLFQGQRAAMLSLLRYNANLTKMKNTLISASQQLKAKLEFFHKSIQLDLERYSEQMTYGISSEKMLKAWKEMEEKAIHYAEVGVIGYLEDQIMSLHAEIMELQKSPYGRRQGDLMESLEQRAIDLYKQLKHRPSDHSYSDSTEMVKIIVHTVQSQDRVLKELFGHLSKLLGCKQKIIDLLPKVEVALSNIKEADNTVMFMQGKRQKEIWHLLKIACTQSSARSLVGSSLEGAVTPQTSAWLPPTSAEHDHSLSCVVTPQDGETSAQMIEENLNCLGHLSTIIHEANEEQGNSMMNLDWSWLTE

Mus musculus = experiment: Antiinflammatory activity in po dosed DBA/2 mouse assessed as inhibition of LPS-stimulated plasma TNFalpha production pretreated 60 mins before LPS challenge measured after 90 mins by ELISA; assay type: functional, organism-based
In short: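 Female DBA/2 mice were given compound by oral gavage at 3 and 10 mg/kg. After 60 min, LPS in 0.2 mL saline was injected i.p. Plasma TNF-α was measured by ELISA 90 min after the LPS challenge.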

Structure (SMILES): NC(=O)Nc1sc2c(c1C(N)=O)CCc1nn(Cc3ccncc3)cc1-2
- IC50 [1]: 2.3 µM
- IC50 (THP-1): 9 µM

Structure (SMILES): NC(=O)Nc1sc2c(c1C(N)=O)CCc1nn(C3CCCN(Cc4ccc(Cl)cc4)C3)cc1-2 (stereo unspecified)
- IC50 [1]: 2.5 µM
- IC50 [2]: > 100 µM
- IC50 (THP-1): 0.6 µM

Structure (SMILES): CCCn1ncc2c1CCc1c-2sc(NC(N)=O)c1C(N)=O
- IC50 [1]: 2.2 µM
- IC50 (THP-1): 42 µM

Structure (SMILES): CC(=O)Nc1ccc(CN2CCCC(n3cc4c(n3)CCc3c-4sc(NC(N)=O)c3C(N)=O)C2)c(F)c1 (stereo unspecified)
- IC50 [1]: > 10 µM

Structure (SMILES): NC(=O)Nc1sc2c(c1C(N)=O)CCc1nn(C3CCCN(Cc4ccc(O)cc4F)C3)cc1-2 (stereo unspecified)
- IC50 [1]: 0.9 µM
- IC50 (THP-1): 0.7 µM

Structure (SMILES): NC(=O)Nc1sc2c(c1C(N)=O)CCc1nn(Cc3ccc(F)cc3)cc1-2
- IC50 [1]: 0.9 µM
- IC50 (THP-1): 2.5 µM

Structure (SMILES): NC(=O)Nc1sc2c(c1C(N)=O)CCc1nn(C3CCCCN(Cc4ccccc4)C3)cc1-2 (racemic)
- IC50 [1]: > 10 µM

Structure (SMILES): NC(=O)Nc1sc2c(c1C(N)=O)CCc1nn(C3CCCN(Cc4ccc(Cl)cc4F)C3)cc1-2 (stereo unspecified)
- IC50 [1]: 0.5 µM
- IC50 [2]: 41 µM
- IC50 (THP-1): 4.4 µM

Structure (SMILES): CC(C)n1cc2c(n1)CCc1c-2sc(NC(N)=O)c1C(N)=O
- IC50 [1]: 2.3 µM
- IC50 (THP-1): 4.6 µM

Structure (SMILES): NC(=O)Nc1sc2c(c1C(N)=O)CCc1nn(Cc3ccccn3)cc1-2
- IC50 [1]: 4.5 µM
- IC50 (THP-1): > 30 µM

Structure (SMILES): NC(=O)Nc1sc2c(c1C(N)=O)CCc1nn(Cc3cccnc3)cc1-2
- IC50 [1]: 4.8 µM
- IC50 (THP-1): 24 µM

Structure (SMILES): NC(=O)Nc1sc2c(c1C(N)=O)CCc1nn(C3CCCN(Cc4ccc(N)cc4F)C3)cc1-2 (stereo unspecified)
- IC50 [1]: 0.5 µM
- IC50 [2]: 9 µM
- IC50 (THP-1): 0.5 µM

Structure (SMILES): NC(=O)Nc1sc2c(c1C(N)=O)CCc1nn(C3CCN(Cc4ccccc4)C3)cc1-2 (racemic)
- IC50 [1]: 3 µM
- IC50 (THP-1): 1.7 µM

Structure (SMILES): NC(=O)Nc1sc2c(c1C(N)=O)CCc1nn(C3CN(Cc4ccccc4)C3)cc1-2
- IC50 [1]: 7.1 µM
- IC50 (THP-1): 2.5 µM

Structure (SMILES): NC(=O)Nc1sc2c(c1C(N)=O)CCc1nn(C3CCN(Cc4ccccc4)CC3)cc1-2
- IC50 [1]: 4.8 µM
- IC50 (THP-1): 1.2 µM

Structure (SMILES): COc1ccc(CN2CCCC(n3cc4c(n3)CCc3c-4sc(NC(N)=O)c3C(N)=O)C2)c(F)c1 (stereo unspecified)
- IC50 [1]: 1.9 µM
- IC50 [2]: > 100 µM
- IC50 (THP-1): 3.8 µM

Structure (SMILES): NC(=O)Nc1sc2c(c1C(N)=O)CCc1nn(C3CCCN(Cc4ccc(F)cc4F)C3)cc1-2 (stereo unspecified)
- IC50 [1]: 1.7 µM
- inhibition (Mus musculus): Dose-dependent effect
- IC50 [2]: > 100 µM
- IC50 (THP-1): 0.8 µM

Structure (SMILES): CCCCCCn1cc2c(n1)CCc1c-2sc(NC(N)=O)c1C(N)=O
- IC50 [1]: 8.4 µM

Structure (SMILES): CCCCn1cc2c(n1)CCc1c-2sc(NC(N)=O)c1C(N)=O
- IC50 [1]: 2.7 µM
- IC50 (THP-1): 4 µM

Structure (SMILES): CCCn1cc2c(n1)CCc1c-2sc(NC(N)=O)c1C(N)=O
- IC50 [1]: 2.9 µM
- IC50 (THP-1): 5.2 µM

Structure (SMILES): NC(=O)Nc1sc2c(c1C(N)=O)CCc1c-2cnn1Cc1ccc(F)cc1
- IC50 [1]: 0.2 µM
- IC50 (THP-1): 12 µM

Structure (SMILES): CN(CCn1cc2c(n1)CCc1c-2sc(NC(N)=O)c1C(N)=O)Cc1ccccc1
- IC50 [1]: 4.6 µM
- IC50 (THP-1): 5.1 µM

Structure (SMILES): NC(=O)Nc1sc2c(c1C(N)=O)CCc1nn(C3CCCN(Cc4cc(F)c(F)cc4F)C3)cc1-2 (stereo unspecified)
- IC50 [1]: 3.1 µM
- IC50 (THP-1): 0.3 µM

Structure (SMILES): NC(=O)Nc1sc2c(c1C(N)=O)CCc1nn(C3CCCN(Cc4ccccc4)C3)cc1-2 (racemic)
- IC50 [1]: 2.2 µM
- IC50 [2]: > 100 µM
- IC50 (THP-1): 0.5 µM

Structure (SMILES): COCCn1cc2c(n1)CCc1c-2sc(NC(N)=O)c1C(N)=O
- IC50 [1]: 11 µM

Structure (SMILES): CN(C)CCn1cc2c(n1)CCc1c-2sc(NC(N)=O)c1C(N)=O
- IC50 [1]: 8.8 µM

Structure (SMILES): NC(=O)Nc1sc2c(c1C(N)=O)CCc1nn(Cc3ccccc3)cc1-2
- IC50 [1]: 4.2 µM
- IC50 (THP-1): 5.6 µM

Source: ChEMBL document CHEMBL1681716, “Novel dihydrothieno[2,3-e]indazole derivatives as IκB kinase inhibitors” (Bioorg Med Chem Lett, 2011)
